ChEMBL document CHEMBL2385037, “Bioactive dimeric carbazole alkaloids from Murraya koenigii” (J Nat Prod, 2013)

How the values were obtained:
[1] = Inhibition of alpha glucosidase (unknown origin) assessed as p-nitrophenyl alpha-D-glucopyranoside conversion to p-nitrophenol after 30 mins by spectrophotometric analysis; design: species or system Homo sapiens
[2] = test system: DNA; test: Binding affinity to calf thymus DNA by absorption titration; assay type: nucleic-acid assay; conditions: Bos taurus
Outline: (§1)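 CT-DNA absorption titration: compound held at 50 μM while CT-DNA is raised over 0−25 μM, and electronic absorption spectra are recorded. The intrinsic binding constant Kb is fitted from [DNA]/(εa − εf) versus [DNA], with DNA counted in base pairs. εa = Aobs/[compound]; εf and εb are the free and fully bound extinction coefficients.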

[3] = biological target: T1, Albumin (Bos taurus, UniProt P02769); test: Binding affinity to bovine serum albumin assessed as change in hypochromicity at 1 to 2.5 uM by spectrophotometric analysis relative to control; assay type: ADME; conditions: cattle, isolated protein
T1 sequence (P02769 whole entry): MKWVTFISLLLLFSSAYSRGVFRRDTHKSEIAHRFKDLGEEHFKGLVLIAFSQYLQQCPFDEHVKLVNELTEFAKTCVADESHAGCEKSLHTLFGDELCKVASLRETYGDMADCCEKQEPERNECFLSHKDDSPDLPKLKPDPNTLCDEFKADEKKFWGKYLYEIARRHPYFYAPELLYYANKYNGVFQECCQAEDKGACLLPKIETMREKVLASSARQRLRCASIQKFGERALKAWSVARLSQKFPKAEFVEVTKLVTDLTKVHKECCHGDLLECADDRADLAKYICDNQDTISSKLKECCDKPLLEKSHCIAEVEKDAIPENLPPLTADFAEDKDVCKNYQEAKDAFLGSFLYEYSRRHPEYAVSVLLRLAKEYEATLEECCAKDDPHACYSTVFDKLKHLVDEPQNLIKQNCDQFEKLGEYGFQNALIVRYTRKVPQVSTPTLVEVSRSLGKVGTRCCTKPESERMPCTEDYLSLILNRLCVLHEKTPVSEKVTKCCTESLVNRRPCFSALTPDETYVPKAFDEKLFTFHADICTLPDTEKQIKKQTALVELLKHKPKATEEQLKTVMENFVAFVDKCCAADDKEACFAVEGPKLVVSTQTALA

[4] = biological target: T1, Albumin; test: Binding affinity to bovine serum albumin assessed as decrease in fluorescence intensity by Stern-Volmer plot analysis; assay type: ADME; conditions: cattle, isolated protein
Outline: (§2)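 Intrinsic fluorescence quenching: emission spectra of BSA (2 μM) are recorded with compound added over 0−2.5 μM. The quenching data are analysed by Stern–Volmer and Scatchard plots to give the quenching constant Kq, the binding constant and the number of binding sites n.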

[5] = biological target: T1, Albumin; test: Binding affinity to bovine serum albumin assessed blue shift at 3 uM by UV-vis spectrophotometric analysis; assay type: ADME; conditions: cattle, isolated protein
[6] = test system: DNA; test: Displacement of ethidium bromide from calf thymus DNA assessed as […] at 1 to 50 uM by fluorescence spectrophotometric analysis relative to control; assay type: nucleic-acid assay; conditions: Bos taurus
Outline: (§3)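 Ethidium bromide displacement: emission of EB bound to CT-DNA (5 μM) is followed while compound is added over 0−50 μM. The Stern–Volmer Kq is the slope of I0/I versus [Q]. Kapp comes from KEB[EB] = Kapp[compound], taking the compound concentration at 50% loss of EB fluorescence, with KEB = 1.0 × 10^7 M−1 and [EB] = 5 μM.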

[7] = biological target: T1, Albumin; test: Binding affinity to bovine serum albumin assessed decrease in fluorescence at 1 to 2.5 uM at 60 nm wavelength by fluorescence spectrophotometric analysis; assay type: ADME; conditions: cattle, isolated protein
Outline: (§4)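 Synchronous fluorescence: BSA (2 μM) is titrated with compound over 0−2.5 μM. Spectra are recorded at wavelength differences Δλ = 15 nm and Δλ = 60 nm.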

[8] = biological target: T1, Albumin; test: Binding affinity to bovine serum albumin assessed as decrease in fluorescence intensity by Scatchard plot analysis; assay type: ADME; conditions: cattle, isolated protein; outline: as §2
[9] = test system: DNA; test: Displacement of ethidium bromide from calf thymus DNA assessed as decrease in fluorescence intensity by Stern-Volmer plot analysis; assay type: nucleic-acid assay; conditions: Bos taurus; outline: as §3
[10] = biological target: T1, Albumin; test: Binding affinity to bovine serum albumin assessed decrease in fluorescence at 1 to 2.5 uM at 15 nm wavelength by fluorescence spectrophotometric analysis; assay type: ADME; conditions: cattle, isolated protein; outline: as §4
[11] = Antioxidant activity assessed as hydroxyl radical scavenging activity after 15 mins by spectrophotometric analysis; assay type: functional
[12] = test system: Radical scavenging activity; test: Antioxidant activity assessed as DPPH free radical scavenging activity by spectrophotometric analysis; assay type: functional
[13] = test system: DNA; test: Binding affinity to calf thymus DNA assessed as change in hypochromicity at 50 uM by UV-vis titration relative to control; assay type: nucleic-acid assay; conditions: Bos taurus; outline: as §1
[14] = test system: DNA; test: Displacement of ethidium bromide from calf thymus DNA assessed as decrease in fluorescence intensity by spectrophotometric analysis; assay type: nucleic-acid assay; conditions: Bos taurus; outline: as §3
[15] = Antioxidant activity assessed as nitric oxide scavenging activity after 150 mins by Greiss method; assay type: functional
[16] = test system: AGS; test: Cytotoxicity against human AGS cells incubated for 24 hrs followed by compound washout measured after 48 hrs by MTT assay; assay type: functional, cell-based
[17] = test system: HCT-116; test: Cytotoxicity against human HCT116 cells incubated for 24 hrs followed by compound washout measured after 48 hrs by MTT assay; assay type: functional, cell-based
[18] = test system: HeLa; test: Cytotoxicity against human HeLa cells incubated for 24 hrs followed by compound washout measured after 48 hrs by MTT assay; assay type: functional, cell-based

IC50 [1] [µM]	Kb [2] [×10⁵ /M]	Activity [3] [%]	Kq [4] [×10⁵ /M]	Activity [5]	Activity [6] [%]	Activity [7]	Kb [8] [×10⁴ /M]	Kq [9] [×10⁵ /M]	Activity [10]	IC50 [11] [µM]	IC50 [12] [µM]	Activity [13] [%]	Kapp [14] [×10⁵ /M]	IC50 [15] [µM]	SMILES	IC50 [16] [µM]	IC50 [17] [µM]	IC50 [18] [µM]
69	2	36	2.21	Active	28	Active	0.09	0.3	Active	13.2	41.8	54	0.13	8.6	COc1cc2c(cc1-c1c(OC)ccc3c1[nH]c1c4c(c(C)cc13)OC(C)(C/C=C(\C)CCC=C(C)C)C=C4)c1cc(C)c3c(c1n2C)C=CC(C)(C/C=C(\C)CCC=C(C)C)O3 (stereo not given)			
15.2															C[C@H]1O[C@H](O[C@H]2[C@H](O)[C@@H](O)[C@@H](O[C@H]3[C@H](O)[C@@H](O)C(O)O[C@@H]3CO)O[C@@H]2CO)[C@H](O)[C@@H](O)[C@@H]1N[C@H]1C=C(CO)[C@@H](O)[C@H](O)[C@H]1O (stereo not given in full) [ACARBOSE]			
45.4	4.3	47	3.52	Active	44	Active	1.02	0.32	Active	12.3	31.9	82	1.6	6.5	COc1ccc2c([nH]c3c4c(c(C)cc32)OC(C)(C/C=C(\C)CCC=C(C)C)C=C4)c1-c1c(O)ccc2[nH]c3c4c(c(C)cc3c12)OC(C)(C/C=C(\C)CCC=C(C)C)C=C4 (stereo not given)	23.2	22.3	17.2
41.2	2.2	36	2.2	Active	22	Active	0.72	0.1	Active	8.8	31.1	55	0.5	7.2	COc1ccc2c([nH]c3c4c(c(C)cc32)OC(C)(C/C=C(\C)CCC=C(C)C)C=C4)c1-c1ccc2[nH]c3c4c(c(C)cc3c2c1O)OC(C)(C/C=C(\C)CCC=C(C)C)C=C4 (stereo not given)			
										11.5	4.5			8.6	Cc1cc(C(C)(C)C)c(O)c(C(C)(C)C)c1 [BUTYLATED HYDROXYTOLUENE]			
										19.4	4.7			4.7	C[C@@H]1O[C@@H](OC[C@H]2O[C@@H](Oc3c(-c4ccc(O)c(O)c4)oc4cc(O)cc(O)c4c3=O)[C@H](O)[C@@H](O)[C@@H]2O)[C@H](O)[C@H](O)[C@H]1O [RUTIN]			
